Data taken from ChEMBL document CHEMBL4257467, “Synthesis and pharmaceutical characterization of site specific mycophenolic acid-modified Xenopus glucagon-like peptide-1 analogs” (Medchemcomm, 2018).
Calls of active or inactive are those of the source. *1 amine or outer side, *2 acyl side, *3 side chain or, on linkers, in order; H or OH if unused. Where a SMILES comes first, the peptide text is derived from it. Side-chain parts run from the residue outwards. The star is where a group is joined. Mycophenolyl = COc1c(C)c2c(c(O)c1C/C=C(\C)CCC(=O)*)C(=O)OC2; γGlu = O=C(O)[C@H](CCC(=O)[*:2])N[*:1]; 12Ado = NCCCCCCCCCCCC(=O)O; Ahx = NCCCCCC(=O)O

Key:
[1] = target: Glucagon-like peptide 1 receptor (Homo sapiens, UniProt P43220); experiment: Agonist activity at human GLP1 receptor expressed in HEK293 cells assessed as increase in cAMP level after 30 mins by HTRF method; assay type: functional, cell-based
In short: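 HEK293 cells stably expressing human GLP-1 receptor, thawed, suspended in DMEM with 20 mM HEPES, 2 mM L-Glu, 0.5% FBS, 1% pen-strep. Compounds dissolved in DMSO, diluted in assay buffer to 1 × 10−13–1 × 10−6 M final, 30 min at 37 °C in 5% CO2. cAMP read by HTRF. EC50 as means ± SD of three individual experiments, n = 3.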

Mus musculus [2] = experiment: Antidiabetic activity in Kunming mouse assessed as reduction in blood glucose level at 25 nmol/kg, ip pretreated for 30 mins followed by glucose-challenge and measured after 15 to 120 mins by IPGTT; assay type: functional, organism-based
In short: (§1)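 Male Kunming mice (20–25 g, n = 6) fasted overnight. Peptide or saline 25 nmol kg−1 ip at −30 min, ip glucose 2 g kg−1 at 0 min. Tail-vein blood glucose by glucometer at −30, 0, 15, 30, 60 and 120 min. Glucose AUC0–120min calculated; means ± SD.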

Mus musculus [3] = experiment: Antidiabetic activity in Kunming mouse assessed as reduction in blood glucose AUC at 25 nmol/kg, ip pretreated for 30 mins followed by glucose-challenge and measured after 15 to 120 mins by IPGTT; assay type: functional, organism-based; in short: as §1
Albumin = Albumin (Homo sapiens, UniProt P02768); experiment: Binding affinity to human serum albumin after 60 mins by ultrafiltration-based HPLC analysis; assay type: ADME; settings: human serum albumin, read-out: PB (converted)
In short: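 Peptide in PBS pH 7.4 (100 μg ml−1) mixed with HSA (10 mg ml−1 in PBS), incubated 60 min at 37 °C. Ultrafiltration through 30 kDa cutoff filter, 30 min at 3500 rpm. Free compound in filtrate by HPLC. Membrane adsorption checked (<4%). Repeated three times.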

[4] = Half life in Sprague-Dawley rat plasma at 0.5 mL by LC-MS/MS analysis; assay type: ADME, cell-free; settings: Sprague-Dawley
In short: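 Plasma from male Sprague-Dawley rats (200–250 g). Peptide in PBS pH 7.4 added to initial 1000 ng ml−1 and incubated at 37 °C for 48 h. Samples at 2, 4, 8, 12, 24, 36, 48 h precipitated with acetonitrile containing 2% formic acid, centrifuged, analysed by LC-MS/MS in MRM mode. Degradation curves in triplicate.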

Mus musculus [5] = experiment: Hypoglycemic activity in C57BL/6J m+/+ Lepr db mouse assessed as blood glucose level at 25 nmol/kg, ip pretreated for 30 mins followed by glucose challenge and measured after 15 mins by IPGTT; assay type: functional
In short: (§2)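 Male db/db mice (30–40 g, 9 weeks, n = 6) fasted 18 h. Saline or peptide 25 nmol kg−1 ip at −30 min, ip glucose 1 g kg−1 at 0 min. Tail-vein glucose by glucometer at −30, 0, 10, 15, 30, 45, 60, 120 min. Plasma insulin by mouse insulin ELISA. AUC0–120min for glucose and insulin calculated; means ± SD.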

Mus musculus [6] = experiment: Hypoglycemic activity in C57BL/6J m+/+ Lepr db mouse assessed as blood glucose AUC (0 to 120 mins) at 25 nmol/kg, ip pretreated for 30 mins followed by glucose challenge by IPGTT; assay type: functional, organism-based; in short: as §2
Mus musculus [7] = experiment: Antidiabetic activity in C57BL/6J m+/+ Lepr db mouse assessed as plasma insulin level at 25 nmol/kg, ip pretreated for 30 mins followed by glucose challenge and measured after 15 mins by ELISA; assay type: functional; in short: as §2
Mus musculus [8] = experiment: Antidiabetic activity in C57BL/6J m+/+ Lepr db mouse assessed as increase in plasma insulin AUC (0 to 120 mins) at 25 nmol/kg, ip pretreated for 30 mins followed by glucose challenge by ELISA; assay type: functional, organism-based; in short: as §2
Mus musculus [9] = experiment: Hypoglycemic activity in C57BL/6J m+/+ Lepr db mouse assessed as reduction in fasting blood glucose level at 25 nmol/kg, ip pretreated for 30 mins followed by glucose challenge at 6 hrs interval for 24 hrs and measured up to 3 hrs by OGTT; assay type: functional, organism-based
In short: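 Male db/db mice (30–40 g, 9 weeks, n = 6) fasted 18 h, given saline or peptide 25 nmol kg−1 ip at −0.5 h. Oral glucose 1.5 g kg−1 at 0 h, repeated every 6 h (6, 12, 18 h) over 24 h. Blood glucose by glucometer at 0, 0.25, 0.5, 1, 2 and 3 h after each load.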

Mus musculus [10] = experiment: Hypoglycemic activity in non-fasting C57BL/6J m+/+ Lepr db mouse assessed as rebound time from the lowest glucose level (12 mmol/L) to diabetic glucose level (>15 mmol/L) at 25 nmol/kg, ip by glucometric method; assay type: functional
In short: (§3)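 Non-fasting male db/db mice (30–40 g, 9 weeks, n = 6) with free food and water. Single ip dose at 0 h: liraglutide 25 nmol kg−1, test peptides 25 or 100 nmol kg−1, or saline. Blood glucose by glucometer at 0, 2, 4, 6, 12, 24, 48 h. Rebound time to >15 mmol L−1 and AUC0–48h derived; means ± SD.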

Mus musculus [11] = experiment: Hypoglycemic activity in non-fasting C57BL/6J m+/+ Lepr db mouse assessed as rebound time from the lowest glucose level (12 mmol/L) to diabetic glucose level (>15 mmol/L) at 100 nmol/kg, ip by glucometric method; assay type: functional; in short: as §3
Mus musculus [12] = experiment: Hypoglycemic activity in non-fasting C57BL/6J m+/+ Lepr db mouse assessed as reduction in blood glucose AUC (0 to 48 hrs) at 25 to 100 nmol/kg, ip by glucometric method; assay type: functional, organism-based; in short: as §3
Mus musculus [13] = experiment: Antidiabetic activity in C57BL/6J m+/+ Lepr db mouse assessed as reduction in glycated hemoglobin level at 50 nmol/kg, ip administered once daily for 5 weeks relative to control; assay type: functional; parameters: scale not given: the % may be the effect or the level left
Mus musculus [14] = experiment: Antidiabetic activity in C57BL/6J m+/+ Lepr db mouse assessed as non-fasting blood glucose levels at 50 nmol/kg, ip administered once daily for 5 weeks measured every 4 days during compound dosing; assay type: functional
Mus musculus [15] = experiment: Antidiabetic activity in C57BL/6J m+/+ Lepr db mouse assessed as increase in non-fasting plasma insulin levels at 50 nmol/kg, ip administered once daily for 5 weeks measured every 4 days during compound dosing; assay type: functional, organism-based
Mus musculus [16] = experiment: Antidiabetic activity in C57BL/6J m+/+ Lepr db mouse assessed as reduction in body weight gain at 50 nmol/kg, ip administered once daily for 5 weeks measured every 4 days during compound dosing relative to control; assay type: functional; parameters: scale not given: the % may be the effect or the level left
Mus musculus [17] = experiment: Antidiabetic activity in C57BL/6J m+/+ Lepr db mouse assessed as reduction in food intake at 50 nmol/kg, ip administered once daily for 5 weeks measured every 4 days during compound dosing; assay type: functional, organism-based
Mus musculus [18] = experiment: Antidiabetic activity in C57BL/6J m+/+ Lepr db mouse assessed as change in blood glucose level at 50 nmol/kg, ip administered once daily for 5 weeks followed by glucose challenge measured after 15 to 120 mins by IPGTT; assay type: functional, organism-based
Mus musculus [19] = experiment: Antidiabetic activity in C57BL/6J m+/+ Lepr db mouse assessed as reduction in blood glucose AUC (0 to 120 mins) at 50 nmol/kg, ip administered once daily for 5 weeks followed by glucose challenge by IPGTT; assay type: functional, organism-based
Mus musculus [20] = experiment: Antidiabetic activity in C57BL/6J m+/+ Lepr db mouse assessed as serum triglyceride level at 50 nmol/kg, ip administered once daily for 5 weeks (reference value: 2.3 +/- 0.3 mmol/L); assay type: functional
Mus musculus [21] = experiment: Antidiabetic activity in C57BL/6J m+/+ Lepr db mouse assessed as serum total cholesterol level at 50 nmol/kg, ip administered once daily for 5 weeks (reference value: 6.5 +/- 0.4 mmol/L); assay type: functional
Mus musculus [22] = experiment: Antidiabetic activity in C57BL/6J m+/+ Lepr db mouse assessed as serum LDL-cholesterol level at 50 nmol/kg, ip administered once daily for 5 weeks (reference value: 2.2 +/- 0.3 mmol/L); assay type: functional
Mus musculus [23] = experiment: Toxicity in C57BL/6J m+/+ Lepr db mouse assessed as HDL-cholesterol level at 50 nmol/kg, ip administered once daily for 5 weeks (reference value: 1.7 +/- 0.3 mmol/L); assay type: organism-based; settings: in vivo, 840 h
Mus musculus [24] = experiment: Hepatotoxicity in C57BL/6J m+/+ Lepr db mouse assessed as serum ALT level at 50 nmol/kg, ip administered once daily for 5 weeks (reference value: 61.4 +/- 10 IU/L); assay type: toxicity, organism-based; settings: in vivo, 840 h
Mus musculus [25] = experiment: Hepatotoxicity in C57BL/6J m+/+ Lepr db mouse assessed as serum AST level at 50 nmol/kg, ip administered once daily for 5 weeks (reference value: 75 +/- 7.4 IU/L); assay type: toxicity, organism-based; settings: in vivo, 840 h

Chain of Glucagon-like peptide 1 receptor (P43220 whole entry): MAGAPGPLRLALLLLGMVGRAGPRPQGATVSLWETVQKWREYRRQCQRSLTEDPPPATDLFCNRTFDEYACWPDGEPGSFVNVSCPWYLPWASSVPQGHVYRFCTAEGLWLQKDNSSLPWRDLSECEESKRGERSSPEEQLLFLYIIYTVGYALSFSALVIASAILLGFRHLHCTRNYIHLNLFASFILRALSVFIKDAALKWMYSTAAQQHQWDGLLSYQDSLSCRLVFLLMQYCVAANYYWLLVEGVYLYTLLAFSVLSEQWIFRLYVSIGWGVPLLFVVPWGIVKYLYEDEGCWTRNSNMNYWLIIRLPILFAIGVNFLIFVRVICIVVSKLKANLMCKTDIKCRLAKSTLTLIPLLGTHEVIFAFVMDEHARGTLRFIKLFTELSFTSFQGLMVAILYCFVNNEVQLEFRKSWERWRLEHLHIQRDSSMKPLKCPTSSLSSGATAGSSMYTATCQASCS
Chain of Albumin (P02768 whole entry): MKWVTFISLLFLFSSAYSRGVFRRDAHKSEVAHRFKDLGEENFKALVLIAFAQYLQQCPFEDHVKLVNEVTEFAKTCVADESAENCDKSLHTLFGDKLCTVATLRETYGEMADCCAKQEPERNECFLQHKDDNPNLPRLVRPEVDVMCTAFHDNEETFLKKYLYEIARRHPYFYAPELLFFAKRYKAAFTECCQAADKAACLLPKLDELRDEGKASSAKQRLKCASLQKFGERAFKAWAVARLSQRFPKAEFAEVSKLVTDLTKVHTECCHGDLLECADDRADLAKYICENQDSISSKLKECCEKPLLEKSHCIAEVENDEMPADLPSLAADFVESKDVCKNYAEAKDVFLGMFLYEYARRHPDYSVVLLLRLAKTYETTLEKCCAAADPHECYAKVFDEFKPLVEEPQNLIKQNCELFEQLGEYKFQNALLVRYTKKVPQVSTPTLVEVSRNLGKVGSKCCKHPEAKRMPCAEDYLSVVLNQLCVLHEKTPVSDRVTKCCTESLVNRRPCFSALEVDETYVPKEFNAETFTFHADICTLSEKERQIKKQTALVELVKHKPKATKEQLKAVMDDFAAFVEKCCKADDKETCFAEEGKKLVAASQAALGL

Molecule: CC[C@H](C)[C@H](NC(=O)[C@H](CC(C)C)NC(=O)[C@H](Cc1c[nH]c2ccccc12)NC(=O)[C@H](CCC(=O)O)NC(=O)[C@@H](NC(=O)[C@H](Cc1ccccc1)NC(=O)[C@H](CCC(=O)O)NC(=O)[C@H](CCCCNC(=O)CC[C@H](NC(=O)CCCCCNC(=O)CC/C(C)=C/Cc1c(O)c2c(c(C)c1OC)COC2=O)C(=O)O)NC(=O)[C@H](C)NC(=O)[C@H](C)NC(=O)[C@H](CCC(=O)O)NC(=O)[C@H](CCC(=O)O)NC(=O)[C@H](CCC(=O)O)NC(=O)[C@H](CC(C)C)NC(=O)[C@H](Cc1ccc(O)cc1)NC(=O)[C@H](CCC(=O)O)NC(=O)[C@@H](NC(=O)[C@@H](NC(=O)[C@H](CC(=O)O)NC(=O)[C@H](CC(N)=O)NC(=O)[C@@H](NC(=O)[C@H](Cc1ccc(O)cc1)NC(=O)[C@@H](NC(=O)CNC(=O)[C@H](CCC(=O)O)NC(=O)CNC(=O)[C@@H](N)Cc1cnc[nH]1)[C@@H](C)O)[C@@H](C)O)C(C)C)[C@@H](C)O)[C@@H](C)CC)C(=O)N[C@@H](CCCCN)C(=O)NCC(=O)N[C@@H](CCCCN)C(=O)N1CCC[C@H]1C(=O)N[C@@H](CO)C(=O)N[C@@H](CO)C(=O)NCC(=O)N[C@@H](C)C(=O)N1CCC[C@H]1C(=O)N1CCC[C@H]1C(=O)N1CCC[C@H]1C(=O)N[C@@H](CO)C(=O)O (H-HGEGTYTNDVTEYLEEEAAK([γGlu-Ahx-Mycophenolyl])EFIEWLIKGKPSSGAPPPS-OH)
- EC50 [1]: 4.1 nM
- Activity (Mus musculus [2]): Active
- Activity (Mus musculus [3]): Active
- fraction unbound at 1 h (Albumin): 0.351
- half-life [4]: 1160 min

Molecule: H-HGEGTYTNDVTEYLEEEAAK([γGlu-12Ado-Mycophenolyl])EFIEWLIKGKPSSGAPPSKKKKKK-OH
- EC50 [1]: 3.1 nM
- Activity (Mus musculus [2]): Active
- Activity (Mus musculus [3]): Active
- fraction unbound at 1 h (Albumin): 0.146
- half-life [4]: 2390 min
- Activity (Mus musculus [5]): 1.07e+07 nmol/L
- Activity (Mus musculus [6]): Active
- Activity (Mus musculus [7]): 18 mIU/L
- Activity (Mus musculus [8]): Active
- Activity (Mus musculus [9]): Active
- Time (Mus musculus [10]): 23.8 h
- Time (Mus musculus [11]): 38.4 h
- Activity (Mus musculus [12]): Active
- Activity (Mus musculus [13]): 6.7%
- Activity (Mus musculus [14]): 11.2 to 14.9 mmol/L
- Activity (Mus musculus [15]): Active
- Activity (Mus musculus [16]): 55%
- Activity (Mus musculus [17]): Active
- Activity (Mus musculus [18]): Active
- Activity (Mus musculus [19]): Active
- Activity (Mus musculus [20]): 1.4 mmol/L
- Activity (Mus musculus [21]): 4.5 mmol/L
- Activity (Mus musculus [22]): 1.4 mmol/L
- Activity (Mus musculus [23]): 1.6 mmol/L
- Activity (Mus musculus [24]): 56.9 IU/L
- Activity (Mus musculus [25]): 62.4 IU/L
